The source made the active and inactive calls. No cut-off for these calls is given here.
What was measured:
U-937 [1] = experiment: Inhibition of LPS/IFN-gamma-induced PGE2 production in PMA-treated human U937 cells at 25 uM after 17 to 20 hrs by enzyme immunoassay relative to control; assay type: functional
Method in brief: (§1)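 Cells (5 × 10⁵/well) attached 24 h, then stimulated with recombinant IFN-γ 100 U/mL and LPS 2 µg/mL with or without compound (DMSO vehicle, 0.1% final), 17–20 h at 37 °C, 5% CO₂. U937 were first differentiated with 200 nM PMA for 24 h, then serum-free overnight. Supernatant PGE₂ quantified against standard curves; dose-response 0.78–50 µM, means ± SD of three samples.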

[2] = Cytotoxicity against mouse RAW264.7 cells assessed as cell viability at 25 uM by MTT assay relative to control; assay type: cell-based; settings: read-out: Activity
Method in brief: (§2)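 After 17–20 h stimulation with 100 U/mL IFN-γ plus 2 µg/mL LPS (±compound, DMSO final 0.1%) at 37 °C, 5% CO₂, supernatant removed; MTT (5 mg/mL stock, 20 µL) added, 4 h at 37 °C; formazan dissolved in DMSO, absorbance at 570 nm. U937 were PMA-differentiated (200 nM, 24 h), then serum-free overnight; RAW264.7 grown in DMEM/10% FBS.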

[3] = Cytotoxicity against PMA-treated human U937 cells assessed as cell viability at 25 uM by MTT assay relative to control; assay type: cell-based, U-937; settings: read-out: Activity; method in brief: as §2
RAW264.7 [4] = experiment: Inhibition of LPS/IFN-gamma-induced nitric oxide production in mouse RAW264.7 cells at 25 uM relative to control; assay type: functional
RAW264.7 [5] = experiment: Inhibition of LPS/IFN-gamma-induced PGE2 production in mouse RAW264.7 cells at 25 uM after 17 to 20 hrs by enzyme immunoassay relative to control; assay type: functional; method in brief: as §1
RAW264.7 [6] = experiment: Inhibition of LPS/IFN-gamma-induced PGE2 production in mouse RAW264.7 cells after 17 to 20 hrs by enzyme immunoassay; assay type: functional, cell-based; method in brief: as §1
U-937 [7] = experiment: Inhibition of LPS/IFN-gamma-induced PGE2 production in PMA-treated human U937 cells after 17 to 20 hrs by enzyme immunoassay; assay type: functional, cell-based; method in brief: as §1
[8] = biological target: T1, Prostaglandin G/H synthase 1 (Ovis aries) (UniProt P05979); experiment: Inhibition of ovine COX1 at 25 uM by ELISA relative to control
T1 sequence (whole entry): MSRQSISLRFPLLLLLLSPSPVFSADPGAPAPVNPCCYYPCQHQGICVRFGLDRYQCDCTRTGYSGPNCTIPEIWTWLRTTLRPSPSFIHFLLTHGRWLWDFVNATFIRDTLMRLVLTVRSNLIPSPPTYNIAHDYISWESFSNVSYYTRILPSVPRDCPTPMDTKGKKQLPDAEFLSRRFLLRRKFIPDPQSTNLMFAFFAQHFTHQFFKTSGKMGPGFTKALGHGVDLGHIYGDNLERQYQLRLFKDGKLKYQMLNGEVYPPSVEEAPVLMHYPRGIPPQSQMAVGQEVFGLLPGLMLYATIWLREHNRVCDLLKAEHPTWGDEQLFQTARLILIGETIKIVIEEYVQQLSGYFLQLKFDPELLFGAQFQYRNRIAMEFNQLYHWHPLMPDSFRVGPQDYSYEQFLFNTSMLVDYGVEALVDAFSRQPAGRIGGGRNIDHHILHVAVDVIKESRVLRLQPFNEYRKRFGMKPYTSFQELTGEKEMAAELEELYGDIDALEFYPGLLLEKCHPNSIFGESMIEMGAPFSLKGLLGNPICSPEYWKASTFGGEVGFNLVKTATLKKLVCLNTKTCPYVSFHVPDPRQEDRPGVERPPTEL
Method in brief: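 COX-1 (ovine) inhibition measured with a commercial ovine/human COX inhibitor screening ELISA kit per manufacturer's protocol; prostaglandin concentrations read on a microplate reader and calculated from standard curves.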

[9] = Inhibition of COX in CD1 mouse epidermal microsomes using [14C]arachidonic acid as substrate assessed as PGE2, PGF2alpha, and PGD2 formation by TLC/liquid scintillation spectrometry method; design: species or system Skin epidermis
[10] = Inhibition of COX in CD1 mouse epidermal cytosolic fractions using [14C]arachidonic acid as substrate assessed as PGE2, PGF2alpha, and PGD2 formation by TLC/liquid scintillation spectrometry method
RAW264.7 [11] = experiment: Inhibition of LPS/IFN-gamma-induced PGE2 production in mouse RAW264.7 cells at 5 uM after 17 to 20 hrs by enzyme immunoassay relative to control; settings: RAW264.7, read-out: INH
U-937 [12] = experiment: Inhibition of LPS/IFN-gamma-induced PGE2 production in PMA-treated human U937 cells at 5 uM after 17 to 20 hrs by enzyme immunoassay relative to control; settings: U-937, read-out: INH
[13] = Cytotoxicity against mouse RAW264.7 cells assessed as cell viability at 5 uM by MTT assay relative to control
[14] = Cytotoxicity against PMA-treated human U937 cells assessed as cell viability at 5 uM by MTT assay relative to control

| IC50 (RAW264.7 [6]) [µM] | IC50 (U-937 [7]) [nM] | inhibition [8] | IC50 [9] [µM] | IC50 [10] [µM] | SMILES | inhibition at 25 µM (U-937 [1]) [%] | viability at 25 µM [2] [%] | viability at 25 µM [3] [%] | inhibition (RAW264.7 [4]) | inhibition at 25 µM (RAW264.7 [5]) [%] | inhibition (U-937 [7]) | inhibition at 25 µM (RAW264.7 [4]) [%] | inhibition at 5 µM (RAW264.7 [11]) [%] | inhibition at 5 µM (U-937 [12]) [%] | viability at 5 µM [13] [%] | viability at 5 µM [14] [%] |
| --- | --- | --- | --- | --- | --- | --- | --- | --- | --- | --- | --- | --- | --- | --- | --- | --- |
| – | – | – | – | – | COc1cccc(/C=C2\CCC/C(=C\c3ccc(-c4ccc(F)cc4)cc3)C2=O)c1OC | 68 | 90 | 98 | inactive | 51 | – | – | – | – | – | – |
| 4.86 | 1650 | inactive | – | – | Cc1ccc(/C=C2\CCC/C(=C\c3ccc(C)o3)C2=O)cc1 | 84 | 83 | 98 | – | 92 | Dose-dependent effect | 99 | – | – | – | – |
| – | – | – | – | – | COc1cccc(/C=C2\CCC/C(=C\c3ccc(Cl)c(Cl)c3)C2=O)c1OC | 58 | 77 | 100 | – | 73 | – | 90 | – | – | – | – |
| 12 | 3440 | inactive | – | – | COc1cccc(/C=C2\CCC/C(=C\c3ccc(C)cc3)C2=O)c1OC | 83 | 100 | 100 | – | 83 | Dose-dependent effect | 95 | – | – | – | – |
| 16 | 1880 | inactive | 52 | 5 | COc1cc(/C=C/C(=O)CC(=O)/C=C/c2ccc(O)c(OC)c2)ccc1O [CURCUMIN] | 94 | 90 | 95 | – | 78 | – | 85 | – | – | – | – |
| < 0.078 | < 78 | – | – | – | CS(=O)(=O)Nc1ccc([N+](=O)[O-])cc1Oc1ccccc1 [NIMESULIDE] | – | – | – | – | – | – | – | 66 | 89 | 100 | 100 |
| – | – | – | – | – | COc1cc(/C=C2\CCC/C(=C\c3ccc(Br)cc3)C2=O)ccc1O | 87 | < 50 | 100 | – | 96 | – | 100 | – | – | – | – |
| – | – | – | – | – | Cc1ccc(/C=C2\CCC/C(=C\c3cccc4ccccc34)C2=O)cc1 | 66 | 100 | 94 | inactive | 74 | – | – | – | – | – | – |
| 0.78 | 950 | inactive | – | – | COc1ccc(/C=C2\CCC/C(=C\c3ccc(O)c(OC)c3)C2=O)cc1 | 86 | < 50 | 100 | – | 96 | – | 100 | – | – | – | – |
| – | – | – | – | – | COc1cc(/C=C2\CCC/C(=C\c3ccc(C)cc3)C2=O)ccc1O | 85 | < 50 | 100 | – | 95 | – | 100 | – | – | – | – |
| – | – | – | – | – | CCN(CC)c1ccc(/C=C2\CCC/C(=C\c3ccc(O)c(OC)c3)C2=O)cc1 | 85 | < 50 | 100 | – | 95 | – | 100 | – | – | – | – |
| – | – | – | – | – | O=C1/C(=C/c2ccc(-c3ccc(F)cc3)cc2)CCC/C1=C\c1ccc(Cl)c(Cl)c1 | 76 | 100 | 94 | inactive | 59 | – | – | – | – | – | – |
| – | – | – | – | – | CCN(CC)c1ccc(/C=C2\CCC/C(=C\c3ccc(-c4ccc(F)cc4)cc3)C2=O)cc1 | 72 | 94 | 100 | inactive | 65 | – | – | – | – | – | – |
| – | – | – | – | – | Cc1ccc(/C=C2\CCC/C(=C\c3ccc(Cl)c(Cl)c3)C2=O)cc1 | 68 | 95 | 100 | – | 64 | – | 71 | – | – | – | – |
| 1.9 | 920 | inactive | – | – | COc1cc(/C=C2\CCC/C(=C\c3ccc(O)cc3)C2=O)ccc1O | 88 | < 50 | 100 | – | 96 | – | 100 | – | – | – | – |
| – | – | – | – | – | COC(=O)[C@@H](N)CCCNC(=N)N[N+](=O)[O-] [L-NAME] | – | – | – | – | – | – | 53 | – | – | – | – |
| – | – | – | – | – | O=C1/C(=C/c2ccc(Br)cc2)CCC/C1=C\c1ccc(-c2ccc(F)cc2)cc1 | 66 | 92 | 98 | inactive | 53 | – | – | – | – | – | – |

Reference: ChEMBL document CHEMBL3792362 (Bioorg Med Chem Lett, 2016)
